# Tests used:
# L1210 [1] = test: Cytostatic activity against Mycoplasma hyorhinis-infected mouse L1210 cells after 48 hrs by cell counting; format: functional, cell-based; conditions: L1210, 48 h
# Outline: (§1)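 Suspension leukemia cells in DMEM with 10% FBS, 10 mM Hepes and 1 mM sodium pyruvate at 37 °C under 5% CO2. Seeded at 60 000 cells/well with graded compound levels. Grown 48 h (L1210) or 72 h (CEM), then counted by Coulter counter. Mean ± SD of two to four independent experiments.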
# L1210 [2] = test: Ratio of IC50 for Mycoplasma hyorhinis-infected mouse L1210 cells to IC50 for mouse L1210/0 cells after 48 hrs by cell counting; format: functional
# Outline: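 Murine L1210/0 cells were compared with L1210/TK cells, selected for resistance to 5-bromo-2'-dUrd, and with L1210.Hyor cells, chronically infected with Mycoplasma hyorhinis. Cells were grown in DMEM with 10% FBS, 10 mM Hepes and 1 mM pyruvate at 37 °C and 5% CO2, then seeded at 60 000 cells/well with compound. They were Coulter-counted after 48 h. […] Mean of 2–4 experiments.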
# CCRF-CEM [3] = test: Cytostatic activity against thymidine-kinase deficient human CEM cells after 72 hrs by cell counting; format: functional, cell-based; outline: as §1
# HeLa [4] = test: Cytostatic activity against human HeLa cells […] by cell counting; format: functional, cell-based
# HeLa [5] = test: Cytostatic activity against thymidine-kinase deficient human HeLa cells […]; format: functional, cell-based
# CCRF-CEM [6] = test: Cytostatic activity against human CEM/0 cells after 72 hrs by cell counting; format: functional, cell-based
# Outline: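 Suspension leukemia cells in DMEM with 10% FBS, 10 mM Hepes and 1 mM sodium pyruvate at 37 °C under 5% CO2. Seeded at 60 000 cells/well with graded compound levels. Grown 48 h (L1210) or 72 h (CEM), then counted by Coulter counter. […] Mean ± SD of two to four independent experiments.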
# [7] = Cytostatic activity against mouse L1210/0 cells after 48 hrs by cell counting; format: functional, cell-based; conditions: L1210/0, 48 h; outline: as §1
# L1210 [8] = test: Cytostatic activity against thymidine-kinase deficient mouse L1210 cells after 48 hrs by cell counting; format: functional, cell-based; conditions: L1210, 48 h; outline: as §1
IC50 (L1210 [1]) [nM],IC50 (CCRF-CEM [3]) [nM],IC50 (HeLa [4]) [nM],IC50 (HeLa [5]) [nM],IC50 (CCRF-CEM [6]) [nM],IC50 [7] [nM],IC50 (L1210 [8]) [nM],SMILES,Ratio IC50 (L1210 [2])
2200,30000,710,25000,1000,980,1100,CC[C@H](C)[C@H](NP(=O)(OC[C@H]1O[C@@H](n2cc(F)c(=O)[nH]c2=O)C[C@@H]1O)Oc1ccccc1)C(=O)OCc1ccccc1 (mixture of isomers),2.2
140,8300,40,6600,100,30,2900,CCCCCOC(=O)[C@H](Cc1ccccc1)NP(=O)(OC[C@H]1O[C@@H](n2cc(F)c(=O)[nH]c2=O)C[C@@H]1O)Oc1cccc2ccccc12 (mixture of isomers),4.67
410,13000,150,7100,350,130,2200,CCCCCOC(=O)[C@H](CCSC)NP(=O)(OC[C@H]1O[C@@H](n2cc(F)c(=O)[nH]c2=O)C[C@@H]1O)Oc1ccccc1 (mixture of isomers),3.2
48,30000,80,9400,130,29,1500,CC(C)C[C@H](NP(=O)(OC[C@H]1O[C@@H](n2cc(F)c(=O)[nH]c2=O)C[C@@H]1O)Oc1cccc2ccccc12)C(=O)OCc1ccccc1 (mixture of isomers),1.7
19,5400,120,2300,140,45,300,CCCCCOC(=O)C(C)(C)NP(=O)(OC[C@H]1O[C@@H](n2cc(F)c(=O)[nH]c2=O)C[C@@H]1O)Oc1cccc2ccccc12 (mixture of isomers),0.42
42,1000,100,7100,79,39,40000,C[C@H](NP(=O)(OC[C@H]1O[C@@H](n2cc(F)c(=O)[nH]c2=O)C[C@@H]1O)Oc1cccc2ccccc12)C(=O)OC1Cc2ccccc2C1 (mixture of isomers),1.08
170,16000,67,5600,240,54,2000,CC(C)C[C@H](NP(=O)(OC[C@H]1O[C@@H](n2cc(F)c(=O)[nH]c2=O)C[C@@H]1O)Oc1ccccc1)C(=O)OCc1ccccc1 (mixture of isomers),3.2
700,17000,300,11000,460,420,12000,CCCCCOC(=O)[C@@H](NP(=O)(OC[C@H]1O[C@@H](n2cc(F)c(=O)[nH]c2=O)C[C@@H]1O)Oc1cccc2ccccc12)[C@@H](C)CC (mixture of isomers),1.67
560,11000,14,12000,250,16,39000,O=C(OCc1ccccc1)[C@H](Cc1ccccc1)NP(=O)(OC[C@H]1O[C@@H](n2cc(F)c(=O)[nH]c2=O)C[C@@H]1O)Oc1ccccc1 (mixture of isomers),35
2.2,650,39,1800,80,3.2,76,CCCCCCOC(=O)[C@H](C)NP(=O)(OC[C@H]1O[C@@H](n2cc(F)c(=O)[nH]c2=O)C[C@@H]1O)Oc1cccc2ccccc12 (mixture of isomers),0.69
4400,> 250000,1200,27000,1000,200,42000,CCOC(=O)[C@@H](NP(=O)(OC[C@H]1O[C@@H](n2cc(F)c(=O)[nH]c2=O)C[C@@H]1O)Oc1ccccc1)C(C)C (mixture of isomers),22

SMILES,IC50 (L1210 [1]) [nM],IC50 (CCRF-CEM [3]) [nM],IC50 (HeLa [4]) [nM],IC50 (HeLa [5]) [nM],IC50 (CCRF-CEM [6]) [nM],IC50 [7] [nM],IC50 (L1210 [8]) [nM],Ratio IC50 (L1210 [2])
O=C(OCc1ccccc1)[C@@H]1CCCN1P(=O)(OC[C@H]1O[C@@H](n2cc(F)c(=O)[nH]c2=O)C[C@@H]1O)Oc1ccccc1 (mixture of isomers),18000,28000,1100,20000,980,350,31000,51
C[C@H](NP(=O)(OC[C@H]1O[C@@H](n2cc(F)c(=O)[nH]c2=O)C[C@@H]1O)Oc1cccc2ccccc12)C(=O)OC1CCOCC1 (mixture of isomers),480,43000,130,15000,110,41,27000,11.7
CC(C)OC(=O)[C@H](C)NP(=O)(OC[C@H]1O[C@@H](n2cc(F)c(=O)[nH]c2=O)C[C@@H]1O)Oc1ccccc1 (mixture of isomers),700,30000,710,25000,1000,50,1100,14
O=C(OCc1ccccc1)[C@@H]1CCCN1P(=O)(OC[C@H]1O[C@@H](n2cc(F)c(=O)[nH]c2=O)C[C@@H]1O)Oc1cccc2ccccc12 (mixture of isomers),650,32000,1200,26000,890,260,25000,2.5
C[C@H](NP(=O)(OC[C@H]1O[C@@H](n2cc(F)c(=O)[nH]c2=O)C[C@@H]1O)Oc1cccc2ccccc12)C(=O)OC1CCC1 (mixture of isomers),24,1500,69,1500,73,11,88,2.2
C[C@H](NP(=O)(OC[C@H]1O[C@@H](n2cc(F)c(=O)[nH]c2=O)C[C@@H]1O)Oc1cccc2ccccc12)C(=O)OC1CCCC1 (mixture of isomers),24,920,71,2200,35,16,130,1.5
C[C@H](NP(=O)(OC[C@H]1O[C@@H](n2cc(F)c(=O)[nH]c2=O)C[C@@H]1O)Oc1cccc2ccccc12)C(=O)OC1CCCCC1 (mixture of isomers),49,1000,90,–,57,36,150,1.4
CCOC(=O)[C@H](C)NP(=O)(OC[C@H]1O[C@@H](n2cc(F)c(=O)[nH]c2=O)C[C@@H]1O)Oc1ccccc1 (mixture of isomers),540,14000,480,9800,920,110,940,5
CCCCOC(=O)[C@H](C)NP(=O)(OC[C@H]1O[C@@H](n2cc(F)c(=O)[nH]c2=O)C[C@@H]1O)Oc1cccc2ccccc12 (mixture of isomers),21,840,120,2700,64,9.5,110,2.2

# Source: ChEMBL document CHEMBL2177092, “Phosphoramidate ProTides of the anticancer agent FUDR successfully deliver the preformed bioactive monophosphate in cells and confer advantage over the parent nucleoside” (J Med Chem, 2011)
